Tests used:
[1] = Percent of zwitter ion formed, was determined at pH 7.4; assay type: ADME
[2] = The isoelectric point (pI) as the arithmetic mean of pKa1 and pKa2; assay type: physicochemical
[3] = Dissociation constants determined by potentiometry at 25 degree celsius (Amino group); assay type: physicochemical
In short: (§1)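 Potentiometric titration at 25 ± 1 °C with ionic strength held at 0.1 M by KCl. Excess HCl added, then back-titrated with 0.01 N NaOH. Curves run in triplicate. pKa derived by non-logarithmic linearization of the titration curve, corrected for dilution during titration.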

[4] = Dissociation constants determined by potentiometry at 25 degree celsius (phenolic group); assay type: physicochemical; in short: as §1

SMILES	Z [1]	pI [2]	PKa2 [3]	PKa1 [4]
CCN1CCC[C@H]1CNC(=O)c1c(O)c(Br)cc(Br)c1OC	95%	7.56	9.18	5.94
CCc1cc(CC)c(OC)c(C(=O)NC[C@@H]2CCCN2CC)c1O	56%	8.42	9.55	7.28
CCc1cc(Cl)c(OC)c(C(=O)NC[C@@H]2CCCN2CC)c1O [ETICLOPRIDE]	74%	8.3	9.67	6.93
CCc1cc(Cl)c(O)c(C(=O)NC[C@@H]2CCCN2CC)c1OC	76%	8.24	9.6	6.88
CCN1CCC[C@H]1CNC(=O)c1c(O)c(Cl)cc(Cl)c1OC [RACLOPRIDE]	96%	7.51	9.21	5.81
COc1c(Cl)cc(Cl)c(O)c1C(=O)NC1CCN(C)CC1	95%	7.54	9.12	5.96

Results, then the compound that gave them:

Z [1]	pI [2]	PKa2 [3]	PKa1 [4]	SMILES
96%	7.49	9.16	5.81	CCN1CCC[C@H]1CNC(=O)c1c(OC)ccc([N+](=O)[O-])c1O
65%	8.4	9.66	7.13	CCN1CCC[C@H]1CNC(=O)c1c(OC)ccc(Cl)c1O
5%	9.13	9.56	8.7	CCN1CCC[C@H]1CNC(=O)c1c(O)cccc1OC
5%	9.14	9.57	8.71	CCc1ccc(OC)c(C(=O)NC[C@@H]2CCCN2CC)c1O
